ChEMBL document CHEMBL4680121, “Development of (4-methoxyphenyl)-1H-tetrazol-5-amine regioisomers as a new class of selective antitubercular agents” (Eur J Med Chem, 2020)
In brackets after ≈: the same amount, converted by molar mass.

Tests used:
HaCaT [1] = experiment: Cytotoxicity against human HaCaT cells assessed as reduction in cell viability measured after 72 hrs by MTT assay; type: cell-based
Outline: (§1)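 MTT viability assay on cells grown in DMEM with 10% heat-inactivated FBS, penicillin/streptomycin and 20 mM HEPES at 37 °C/5% CO2. Cells were seeded at 1×10^4 per well and allowed to adhere for 24 h, then the medium was refreshed. Compounds were added at 20–140 μM for 72 h at 37 °C, followed by MTT (0.5 mg/mL in serum-free medium) for 4 h. Untreated cells served as control. IC50 is the concentration giving 50% growth inhibition versus control.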

HaCaT [2] = experiment: Cytotoxicity against human HaCaT cells assessed as reduction in cell viability at 100 uM measured after 72 hrs by MTT assay; type: cell-based; outline: as §1
Staphylococcus aureus [3] = experiment: Antibacterial activity against Staphylococcus aureus ATCC 6538 assessed as bacterial growth inhibition measured after 18 hrs by two-fold serial microdilution method; type: functional
Outline: (§2)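 Two-fold serial broth microdilution in MH II medium following modified CLSI procedures. Compounds were dissolved in DMSO and diluted in medium to at most 1% solvent, tested from 0.03125 to 512 μg/ml. Final inoculum 10^6 CFU/ml. MIC was taken as the lowest concentration with no visible growth after 18 h at 35 °C.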

[4] = system: Mycolicibacterium fortuitum; experiment: Antibacterial activity against Mycobacterium fortuitum assessed as inhibition of microbial growth incubated for 1 week by MABA method; type: functional; conditions: 168 h, time 1 weeks
Outline: (§3)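 Microplate Alamar Blue assay using two-fold serial microdilution in Middlebrook 7H9 broth with 10% OADC, compounds 0.125–512 µg/ml from DMSO stocks. Inoculum came from fresh LJ culture, was adjusted to McFarland 1 and diluted 1:20. Plates were incubated 1 week at 37 °C, Alamar blue was added and plates were re-incubated 24 h. MIC was the lowest concentration preventing the blue-to-pink change. Each plate carried growth and sterile controls.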

Escherichia coli = experiment: Antibacterial activity against Escherichia coli ATCC 25922 assessed as bacterial growth inhibition measured after 18 hrs by two-fold serial microdilution method; type: functional; outline: as §2
Mycobacterium avium = experiment: Antimycobacterial activity against Mycobacterium avium assessed as inhibition of microbial growth incubated for 1 week by MABA method; type: functional; conditions: 168 h, time 1 weeks
Outline: (§4)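 Microplate Alamar Blue assay in Middlebrook 7H9 broth with 10% OADC. Inoculum from fresh LJ culture was adjusted to McFarland 1 and diluted 1:20. DMSO stocks were two-fold serially diluted to final 0.125–512 µg/ml, with growth and sterile controls. Plates ran 1 week at 37 °C, then Alamar blue was added for 24 h. MIC is the lowest concentration preventing the blue-to-pink change.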

[5] = system: Mycobacterium tuberculosis; experiment: Antitubercular activity against Mycobacterium tuberculosis H37Rv ATCC 25618 assessed as inhibition of microbial growth incubated for 1 week by MABA method; type: functional; conditions: H37Rv ATCC 25618, 168 h, time 1 weeks; outline: as §4
[6] = system: Staphylococcus epidermidis; experiment: Antibacterial activity against Staphylococcus epidermidis ATCC 35984/RP62A assessed as bacterial growth inhibition measured after 18 hrs by two-fold serial microdilution method; type: functional; outline: as §2
Mycobacterium kansasii = experiment: Antibacterial activity against Mycobacterium kansasii assessed as inhibition of microbial growth incubated for 1 week by MABA method; type: functional; conditions: 168 h, time 1 weeks; outline: as §3
[7] = system: Mycobacterium intracellulare; experiment: Antimycobacterial activity against Mycobacterium intracellulare assessed as inhibition of microbial growth incubated for 1 week by MABA method; type: functional; conditions: 168 h, time 1 weeks; outline: as §3
Proteus vulgaris = experiment: Antibacterial activity against Proteus vulgaris NCTC 4635 assessed as bacterial growth inhibition measured after 18 hrs by two-fold serial microdilution method; type: functional; outline: as §2
[8] = system: Mycobacterium tuberculosis; experiment: Antitubercular activity against Mycobacterium tuberculosis Spec.192 assessed as inhibition of microbial growth incubated for 1 week by MABA method; type: functional; conditions: Mycobacterium tuberculosis, 192, 168 h; time 1 weeks; outline: as §4
[9] = system: Staphylococcus epidermidis; experiment: Antibacterial activity against Staphylococcus epidermidis ATCC 1457 assessed as bacterial growth inhibition measured after 18 hrs by two-fold serial microdilution method; type: functional; outline: as §2
Mycobacterium xenopi = experiment: Antibacterial activity against Mycobacterium xenopi assessed as inhibition of microbial growth incubated for 1 week by MABA method; type: functional; conditions: 168 h, time 1 weeks; outline: as §3
Pseudomonas aeruginosa [10] = experiment: Antibacterial activity against Pseudomonas aeruginosa PAO1 assessed as bacterial growth inhibition measured after 18 hrs by two-fold serial microdilution method; type: functional; outline: as §2
Klebsiella pneumoniae = experiment: Antibacterial activity against Klebsiella pneumoniae ATCC 10031 assessed as bacterial growth inhibition measured after 18 hrs by two-fold serial microdilution method; type: functional; outline: as §2
V79 [11] = experiment: Cytotoxicity against Chinese Hamster V79 cells assessed as reduction in cell viability measured after 72 hrs by MTT assay; type: cell-based; conditions: Cricetulus griseus, V79, 72 h; outline: as §1
V79 [12] = experiment: Cytotoxicity against Chinese Hamster V79 cells assessed as reduction in cell viability at 100 uM measured after 72 hrs by MTT assay; type: cell-based, Cricetulus griseus; conditions: v79, 72 h; outline: as §1
Pseudomonas aeruginosa [13] = experiment: Antibacterial activity against Pseudomonas aeruginosa NCTC 6749 assessed as bacterial growth inhibition measured after 18 hrs by two-fold serial microdilution method; type: functional; outline: as §2
[14] = system: Staphylococcus epidermidis; experiment: Antibacterial activity against Staphylococcus epidermidis ATCC 12228 assessed as bacterial growth inhibition measured after 18 hrs by two-fold serial microdilution method; type: functional; outline: as §2
Staphylococcus aureus [15] = experiment: Antibacterial activity against Staphylococcus aureus NCTC 4163 assessed as bacterial growth inhibition measured after 18 hrs by two-fold serial microdilution method; type: functional; outline: as §2
[16] = system: Mycobacterium scrofulaceum; experiment: Antibacterial activity against Mycobacterium scrofulaceum assessed as inhibition of microbial growth incubated for 1 week by MABA method; type: functional; conditions: 168 h, time 1 weeks; outline: as §3

Row | Compound | IC50 (HaCaT [1]) [µM] | Activity (HaCaT [2]) | MIC (Staphylococcus aureus [3]) [µg/mL] | MIC [4] [µg/mL] | MIC (Escherichia coli) [µg/mL] | MIC (Mycobacterium avium) [µg/mL] | MIC [5] [µg/mL] | MIC [6] [µg/mL] | MIC (Mycobacterium kansasii) [µg/mL] | MIC [7] [µg/mL] | MIC (Proteus vulgaris) [µg/mL] | MIC [8] [µg/mL] | MIC [9] [µg/mL] | MIC (Pseudomonas aeruginosa [10]) [µg/mL] | MIC (Klebsiella pneumoniae) [µg/mL] | IC50 (V79 [11]) [µM] | Activity (V79 [12]) | MIC (Pseudomonas aeruginosa [13]) [µg/mL] | MIC [14] [µg/mL] | MIC (Staphylococcus aureus [15]) [µg/mL] | other results
1 | COc1ccc(-n2nnnc2Nc2ccccc2Br)cc1 | 137 | Non-Toxic | 256 (≈ 739 µM) | 256 | > 256 | 256 | 64 | 256 (≈ 739 µM) | 512 | 128 | > 256 | 64 | 256 (≈ 739 µM) | > 256 | > 256 | 239 | Non-Toxic | > 256 | 128 (≈ 370 µM) | 256 (≈ 739 µM) | MIC (Mycobacterium xenopi): 512 µg/mL; MIC [16]: 256 µg/mL
2 | COc1ccc(-n2nnnc2Nc2ccccc2F)cc1 | 111 | Non-Toxic | > 256 | – | > 256 | – | 16 | > 256 | – | – | > 256 | 16 | > 256 | > 256 | > 256 | 115 | Non-Toxic | > 256 | > 256 | > 256 | –
3 | COc1ccc(-n2nnnc2Nc2cccc(Cl)c2)cc1 | 141 | Non-Toxic | > 256 | 256 | > 256 | 256 | 32 | > 256 | 512 | 128 | > 256 | 32 | > 256 | > 256 | > 256 | 243 | Non-Toxic | > 256 | > 256 | > 256 | MIC (Mycobacterium xenopi): > 512 µg/mL; MIC [16]: 512 µg/mL
4 | COc1ccc(-n2nnnc2Nc2ccccc2Cl)cc1 | 134 | Non-Toxic | 32 (≈ 106 µM) | 256 | > 256 | 128 | 8 | 256 (≈ 848 µM) | 512 | 128 | 64 (≈ 212 µM) | 8 | 64 (≈ 212 µM) | > 256 | > 256 | 246 | Non-Toxic | > 256 | 128 (≈ 424 µM) | 32 (≈ 106 µM) | MIC (Mycobacterium xenopi): 512 µg/mL; MIC [16]: 32 µg/mL
5 | COc1ccc(-n2nnnc2Nc2ccc(Cl)cc2)cc1 | 143 | Non-Toxic | 128 (≈ 424 µM) | > 512 | > 256 | > 512 | 16 | 128 (≈ 424 µM) | > 512 | 32 | 128 (≈ 424 µM) | 16 | 128 (≈ 424 µM) | > 256 | > 256 | 245 | Non-Toxic | > 256 | 64 (≈ 212 µM) | 128 (≈ 424 µM) | MIC (Mycobacterium xenopi): 512 µg/mL; MIC [16]: > 512 µg/mL
6 | COc1ccc(Nc2nnnn2-c2ccccc2F)cc1 | 122 | Non-Toxic | 64 (≈ 224 µM) | 256 | 256 (≈ 897 µM) | 256 | 16 | 64 (≈ 224 µM) | 256 | 128 | 256 (≈ 897 µM) | 16 | 64 (≈ 224 µM) | 256 (≈ 897 µM) | 256 (≈ 897 µM) | 212 | Non-Toxic | 256 (≈ 897 µM) | 64 (≈ 224 µM) | 64 (≈ 224 µM) | MIC (Mycobacterium xenopi): 128 µg/mL; MIC [16]: 32 µg/mL
7 | COc1ccc(-n2nnnc2Nc2ccc(F)cc2)cc1 | 155 | Non-Toxic | 128 (≈ 449 µM) | 512 | > 256 | 256 | 32 | 128 (≈ 449 µM) | 512 | 16 | 128 (≈ 449 µM) | 32 | 128 (≈ 449 µM) | > 256 | > 256 | 236 | Non-Toxic | 128 (≈ 449 µM) | 64 (≈ 224 µM) | 128 (≈ 449 µM) | MIC (Mycobacterium xenopi): > 512 µg/mL; MIC [16]: 32 µg/mL
8 | O=C(O)c1cn(C2CC2)c2cc(N3CCNCC3)c(F)cc2c1=O [CIPROFLOXACIN] | – | – | – | – | < 0.0625 | – | – | 0.0625 (≈ 0.189 µM) | – | – | < 0.0625 | – | 0.125 (≈ 0.377 µM) | – | < 0.0625 | – | – | – | 0.125 (≈ 0.377 µM) | – | –
9 | COc1cccc2c1C(=O)c1c(O)c3c(c(O)c1C2=O)C[C@@](O)(C(=O)CO)C[C@@H]3O[C@H]1C[C@H](N)[C@H](O)[C@H](C)O1 [DOXORUBICIN] | 0.23 | – | – | – | – | – | – | – | – | – | – | – | – | – | – | 2.21 | – | – | – | – | –
